{"source": "paper PMC9536290", "about": "(Clinical Infectious Diseases: An Official Publication of …, 2022)", "test": "Phase IIa monotherapy study: safety and tolerability", "format": "in vivo, HIV-1–positive, treatment-naive adults", "settings": "for Drug-related AEs: Abdominal pain / Drug-related AEs: Any event / Drug-related AEs: Chromaturia / Drug-related AEs: Diarrhea / Drug-related AEs: Epistaxis / Drug-related AEs: Fatigue / Drug-related AEs: Headache / Drug-related AEs: Maculopapular rash / Drug-related AEs: Nausea / Drug-related AEs: Pruritus / Drug-related AEs: Vomiting / Total AEs: Abdominal pain / Total AEs: Any event / Total AEs: Diarrhea / Total AEs: Headache / Total AEs: Lymphadenopathy / Total AEs: Nasopharyngitis / Total AEs: Oropharyngeal pain / Total AEs: Vomiting / Serious AEs: Anal abscess / Serious AEs: Congestive cardiomyopathy: n = 6; for Serious AEs: Anal abscess / Serious AEs: Congestive cardiomyopathy: considered not related to the study drug", "procedure,_shortened": "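Adults were ART-naive, aged 18–65 years, with HIV-1 RNA ≥5000 copies/mL and CD4+ ≥350 cells/mm3. They received placebo or oral once-daily doses after a moderate-fat meal: 10 or 200 mg for 10 days (part 1), or 40–140 mg for 7 days (part 2). Safety was monitored through adverse events, clinical laboratory tests, electrocardiograms and vital signs.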", "key": {"[1]": {"settings": "10 mg once daily, part 1 (10 days)"}, "[2]": {"settings": "40 mg once daily, part 2 (7 days)"}, "[3]": {"settings": "80 mg once daily, part 2 (7 days)"}, "[4]": {"settings": "140 mg once daily, part 2 (7 days)"}, "[5]": {"settings": "200 mg once daily, part 1 (10 days)"}, "[6]": {"settings": "all doses combined, % of 34 participants"}}}
{"smiles": "C=C(C)[C@@H]1CC[C@]2(NCCN3CCS(=O)(=O)CC3)CC[C@]3(C)[C@H](CC[C@@H]4[C@@]5(C)CC=C(C6=CC[C@@](CF)(C(=O)O)CC6)C(C)(C)[C@@H]5CC[C@]43C)[C@@H]12", "note": "[GSK’254]", "values": [{"measurement": "Drug-related AEs: Abdominal pain", "setting": "[1]", "result": "0 n (%)"}, {"measurement": "Drug-related AEs: Any event", "setting": "[1]", "result": "2 (33) n (%)"}, {"measurement": "Drug-related AEs: Chromaturia", "setting": "[1]", "result": "1 (17) n (%)"}, {"measurement": "Drug-related AEs: Diarrhea", "setting": "[1]", "result": "1 (17) n (%)"}, {"measurement": "Drug-related AEs: Epistaxis", "setting": "[1]", "result": "0 n (%)"}, {"measurement": "Drug-related AEs: Fatigue", "setting": "[1]", "result": "0 n (%)"}, {"measurement": "Drug-related AEs: Headache", "setting": "[1]", "result": "0 n (%)"}, {"measurement": "Drug-related AEs: Maculopapular rash", "setting": "[1]", "result": "0 n (%)"}, {"measurement": "Drug-related AEs: Nausea", "setting": "[1]", "result": "1 (17) n (%)"}, {"measurement": "Drug-related AEs: Pruritus", "setting": "[1]", "result": "0 n (%)"}, {"measurement": "Drug-related AEs: Vomiting", "setting": "[1]", "result": "1 (17) n (%)"}, {"measurement": "Total AEs: Abdominal pain", "setting": "[1]", "result": "0 n (%)"}, {"measurement": "Total AEs: Any event", "setting": "[1]", "result": "3 (50) n (%)"}, {"measurement": "Total AEs: Diarrhea", "setting": "[1]", "result": "1 (17) n (%)"}, {"measurement": "Total AEs: Headache", "setting": "[1]", "result": "0 n (%)"}, {"measurement": "Total AEs: Lymphadenopathy", "setting": "[1]", "result": "1 (17) n (%)"}, {"measurement": "Total AEs: Nasopharyngitis", "setting": "[1]", "result": "0 n (%)"}, {"measurement": "Total AEs: Oropharyngeal pain", "setting": "[1]", "result": "0 n (%)"}, {"measurement": "Total AEs: Vomiting", "setting": "[1]", "result": "1 (17) n (%)"}, {"measurement": "Drug-related AEs: Abdominal pain", "setting": "[2]", "result": "0 n (%)"}, {"measurement": "Drug-related AEs: Any event", "setting": "[2]", "result": "2 (33) n (%)"}, {"measurement": "Drug-related AEs: Chromaturia", "setting": "[2]", "result": "0 n (%)"}, {"measurement": "Drug-related AEs: Diarrhea", "setting": "[2]", "result": "1 (17) n (%)"}, {"measurement": "Drug-related AEs: Epistaxis", "setting": "[2]", "result": "1 (17) n (%)"}, {"measurement": "Drug-related AEs: Fatigue", "setting": "[2]", "result": "1 (17) n (%)"}, {"measurement": "Drug-related AEs: Headache", "setting": "[2]", "result": "0 n (%)"}, {"measurement": "Drug-related AEs: Maculopapular rash", "setting": "[2]", "result": "0 n (%)"}, {"measurement": "Drug-related AEs: Nausea", "setting": "[2]", "result": "0 n (%)"}, {"measurement": "Drug-related AEs: Pruritus", "setting": "[2]", "result": "0 n (%)"}, {"measurement": "Drug-related AEs: Vomiting", "setting": "[2]", "result": "0 n (%)"}, {"measurement": "Total AEs: Abdominal pain", "setting": "[2]", "result": "0 n (%)"}, {"measurement": "Total AEs: Any event", "setting": "[2]", "result": "5 (83) n (%)"}, {"measurement": "Total AEs: Diarrhea", "setting": "[2]", "result": "1 (17) n (%)"}, {"measurement": "Total AEs: Headache", "setting": "[2]", "result": "1 (17) n (%)"}, {"measurement": "Total AEs: Lymphadenopathy", "setting": "[2]", "result": "0 n (%)"}, {"measurement": "Total AEs: Nasopharyngitis", "setting": "[2]", "result": "0 n (%)"}, {"measurement": "Total AEs: Oropharyngeal pain", "setting": "[2]", "result": "0 n (%)"}, {"measurement": "Total AEs: Vomiting", "setting": "[2]", "result": "0 n (%)"}, {"measurement": "Drug-related AEs: Abdominal pain", "setting": "[3]", "result": "2 (33) n (%)"}, {"measurement": "Drug-related AEs: Any event", "setting": "[3]", "result": "2 (33) n (%)"}, {"measurement": "Drug-related AEs: Chromaturia", "setting": "[3]", "result": "0 n (%)"}, {"measurement": "Drug-related AEs: Diarrhea", "setting": "[3]", "result": "0 n (%)"}, {"measurement": "Drug-related AEs: Epistaxis", "setting": "[3]", "result": "0 n (%)"}, {"measurement": "Drug-related AEs: Fatigue", "setting": "[3]", "result": "0 n (%)"}, {"measurement": "Drug-related AEs: Headache", "setting": "[3]", "result": "0 n (%)"}, {"measurement": "Drug-related AEs: Maculopapular rash", "setting": "[3]", "result": "0 n (%)"}, {"measurement": "Drug-related AEs: Nausea", "setting": "[3]", "result": "0 n (%)"}, {"measurement": "Drug-related AEs: Pruritus", "setting": "[3]", "result": "0 n (%)"}, {"measurement": "Drug-related AEs: Vomiting", "setting": "[3]", "result": "0 n (%)"}, {"measurement": "Total AEs: Abdominal pain", "setting": "[3]", "result": "2 (33) n (%)"}, {"measurement": "Total AEs: Any event", "setting": "[3]", "result": "4 (67) n (%)"}, {"measurement": "Total AEs: Diarrhea", "setting": "[3]", "result": "0 n (%)"}, {"measurement": "Total AEs: Headache", "setting": "[3]", "result": "0 n (%)"}, {"measurement": "Total AEs: Lymphadenopathy", "setting": "[3]", "result": "0 n (%)"}, {"measurement": "Total AEs: Nasopharyngitis", "setting": "[3]", "result": "0 n (%)"}, {"measurement": "Total AEs: Oropharyngeal pain", "setting": "[3]", "result": "0 n (%)"}, {"measurement": "Total AEs: Vomiting", "setting": "[3]", "result": "0 n (%)"}, {"measurement": "Drug-related AEs: Abdominal pain", "setting": "[4]", "result": "0 n (%)"}, {"measurement": "Drug-related AEs: Any event", "setting": "[4]", "result": "1 (17) n (%)"}, {"measurement": "Drug-related AEs: Chromaturia", "setting": "[4]", "result": "0 n (%)"}, {"measurement": "Drug-related AEs: Diarrhea", "setting": "[4]", "result": "0 n (%)"}, {"measurement": "Drug-related AEs: Epistaxis", "setting": "[4]", "result": "0 n (%)"}, {"measurement": "Drug-related AEs: Fatigue", "setting": "[4]", "result": "0 n (%)"}, {"measurement": "Drug-related AEs: Headache", "setting": "[4]", "result": "0 n (%)"}, {"measurement": "Drug-related AEs: Maculopapular rash", "setting": "[4]", "result": "1 (17) n (%)"}, {"measurement": "Drug-related AEs: Nausea", "setting": "[4]", "result": "0 n (%)"}, {"measurement": "Drug-related AEs: Pruritus", "setting": "[4]", "result": "1 (17) n (%)"}, {"measurement": "Drug-related AEs: Vomiting", "setting": "[4]", "result": "0 n (%)"}, {"measurement": "Total AEs: Abdominal pain", "setting": "[4]", "result": "0 n (%)"}, {"measurement": "Total AEs: Any event", "setting": "[4]", "result": "5 (83) n (%)"}, {"measurement": "Total AEs: Diarrhea", "setting": "[4]", "result": "0 n (%)"}, {"measurement": "Total AEs: Headache", "setting": "[4]", "result": "1 (17) n (%)"}, {"measurement": "Total AEs: Lymphadenopathy", "setting": "[4]", "result": "0 n (%)"}, {"measurement": "Total AEs: Nasopharyngitis", "setting": "[4]", "result": "0 n (%)"}, {"measurement": "Total AEs: Oropharyngeal pain", "setting": "[4]", "result": "1 (17) n (%)"}, {"measurement": "Total AEs: Vomiting", "setting": "[4]", "result": "0 n (%)"}, {"measurement": "Serious AEs: Anal abscess", "setting": "[4]", "result": "1 (17) n (%)"}, {"measurement": "Serious AEs: Congestive cardiomyopathy", "setting": "[4]", "result": "0 n (%)"}, {"measurement": "Drug-related AEs: Abdominal pain", "setting": "[5]", "result": "0 n (%)"}, {"measurement": "Drug-related AEs: Any event", "setting": "[5]", "result": "2 (33) n (%)"}, {"measurement": "Drug-related AEs: Chromaturia", "setting": "[5]", "result": "0 n (%)"}, {"measurement": "Drug-related AEs: Diarrhea", "setting": "[5]", "result": "1 (17) n (%)"}, {"measurement": "Drug-related AEs: Epistaxis", "setting": "[5]", "result": "0 n (%)"}, {"measurement": "Drug-related AEs: Fatigue", "setting": "[5]", "result": "0 n (%)"}, {"measurement": "Drug-related AEs: Headache", "setting": "[5]", "result": "1 (17) n (%)"}, {"measurement": "Drug-related AEs: Maculopapular rash", "setting": "[5]", "result": "0 n (%)"}, {"measurement": "Drug-related AEs: Nausea", "setting": "[5]", "result": "0 n (%)"}, {"measurement": "Drug-related AEs: Pruritus", "setting": "[5]", "result": "0 n (%)"}, {"measurement": "Drug-related AEs: Vomiting", "setting": "[5]", "result": "1 (17) n (%)"}, {"measurement": "Total AEs: Abdominal pain", "setting": "[5]", "result": "0 n (%)"}, {"measurement": "Total AEs: Any event", "setting": "[5]", "result": "5 (83) n (%)"}, {"measurement": "Total AEs: Diarrhea", "setting": "[5]", "result": "1 (17) n (%)"}, {"measurement": "Total AEs: Headache", "setting": "[5]", "result": "2 (33) n (%)"}, {"measurement": "Total AEs: Lymphadenopathy", "setting": "[5]", "result": "1 (17) n (%)"}, {"measurement": "Total AEs: Nasopharyngitis", "setting": "[5]", "result": "2 (33) n (%)"}, {"measurement": "Total AEs: Oropharyngeal pain", "setting": "[5]", "result": "2 (33) n (%)"}, {"measurement": "Total AEs: Vomiting", "setting": "[5]", "result": "1 (17) n (%)"}, {"measurement": "Serious AEs: Anal abscess", "setting": "[5]", "result": "0 n (%)"}, {"measurement": "Serious AEs: Congestive cardiomyopathy", "setting": "[5]", "result": "0 n (%)"}, {"measurement": "Trends in laboratory values, electrocardiograms, or vital signs", "setting": "across treatment groups in parts 1 or 2", "result": "No clinically significant trends"}, {"measurement": "AEs leading to treatment discontinuation", "setting": "all doses", "result": "No AEs led to treatment discontinuation"}, {"measurement": "Deaths", "setting": "all doses", "result": "no deaths were reported"}, {"measurement": "Number of drug-related AEs overall", "setting": "all doses combined", "result": "Fourteen"}, {"measurement": "Participants reporting abdominal pain overall", "setting": "all doses combined", "result": 2, "unit": "n"}, {"measurement": "Participants reporting diarrhea overall", "setting": "all doses combined", "result": 3, "unit": "n"}, {"measurement": "Participants reporting headache overall", "setting": "all doses combined", "result": 4, "unit": "n"}, {"measurement": "Participants reporting oropharyngeal pain overall", "setting": "all doses combined", "result": 3, "unit": "n"}, {"measurement": "Participants reporting vomiting overall", "setting": "all doses combined", "result": 2, "unit": "n"}, {"measurement": "Participants reporting drug-related AEs overall", "setting": "[6]", "result": "9 (26%) n (%)"}, {"measurement": "Participants with gastrointestinal AEs overall", "setting": "[6]", "result": "7 (21%) n (%)"}, {"measurement": "Participants reporting AEs overall", "setting": "all doses, % of 34 participants incl. placebo (n = 4), all had received GSK’254", "result": "22 (65%) n (%)"}, {"measurement": "Intensity of AEs and SAEs", "setting": "all doses, except 1 participant with 2 grade 3 non-drug-related AEs", "result": "mild-to-moderate"}]}
